Measurements reported in ChEMBL document CHEMBL1212759, “Antifungal activity of colistin against mucorales species in vitro and in a murine model of Rhizopus oryzae pulmonary infection” (Antimicrob Agents Chemother, 2010).

How the values were obtained:
Rhizopus homothallicus = assay: Antimicrobial activity against Rhizopus homothallicus isolate 5910 after 24 hrs in RMPI 1640 medium by broth microdilution method; assay type: functional
Procedure, shortened: (§1)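 Colistin was serially diluted from 64 to 0.06 μg/ml in RPMI 1640 with glucamine and without bicarbonate. Fresh spores from 48–72 h YAG plates were added at 0.5 × 10^4 to 4 × 10^4 cells/ml. Plates were incubated 24 h at 37°C. MIC was read visually as the lowest concentration giving 100% growth inhibition.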

Rhizopus microsporus = assay: Antimicrobial activity against Rhizopus microsporus isolate 6164 after 24 hrs in RMPI 1640 medium by broth microdilution method; assay type: functional; procedure, shortened: as §1
Rhizopus arrhizus [1] = assay: Antimicrobial activity against Rhizopus oryzae isolate 6725 after 24 hrs in RMPI 1640 medium by broth microdilution method; assay type: functional, organism-based
Procedure, shortened: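 Broth microdilution in RPMI 1640 with […], without bicarbonate. Colistin was serially diluted 64 to 0.06 μg/ml. Spores came from YAG plates grown 48–72 h at 37°C, were filtered and counted, and were inoculated at 0.5 × 10^4 to 4 × 10^4 cells/ml. Plates were incubated 24 h at 37°C. MIC was read visually as the lowest concentration giving 100% growth inhibition.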

Mucor circinelloides = assay: Antimicrobial activity against Mucor circinelloides isolate 4480 after 24 hrs in yeast nitrogen base complete medium by broth microdilution method; assay type: functional, organism-based
Procedure, shortened: (§2)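 Broth microdilution in YNB complete medium with colistin at 128 to 0.12 μg/ml. Freshly collected spores were inoculated at 0.5 × 10^4 to 4 × 10^4 cells/ml and incubated 24 h at 37°C. MIC was read visually as the lowest concentration with complete (100%) growth inhibition.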

Rhizopus arrhizus [2] = assay: Antimicrobial activity against Rhizopus oryzae isolate 5496 after 24 hrs in yeast nitrogen base complete medium by broth microdilution method; assay type: functional, organism-based; procedure, shortened: as §2

COLISTIN
MFC (Rhizopus homothallicus): 32 µg/mL | MIC (Rhizopus homothallicus): 32 µg/mL | MFC (Rhizopus microsporus): 64 µg/mL | MIC (Rhizopus microsporus): 32 µg/mL | MFC (Rhizopus arrhizus [1]): 32 µg/mL | MIC (Rhizopus arrhizus [1]): 16 µg/mL | MFC (Mucor circinelloides): > 128 µg/mL | MIC (Mucor circinelloides): 128 µg/mL | MFC (Rhizopus arrhizus [2]): > 128 µg/mL | MIC (Rhizopus arrhizus [2]): 128 µg/mL
